Data on five compounds can be found in ChEMBL document CHEMBL6087445, “Discovery of Non-Covalent Inhibitors for SARS-CoV-2 PLpro: Integrating Virtual Screening, Synthesis, and Experimental Validation” (ACS Med Chem Lett, 2024).

A short description of series [1]: Microsomal stability in human liver microsomes assessed as parent compound remaining measured after 30 mins by LC-MS/MS analysis. In kind it is ADME, Microsome. The settings on record: read-out: Stability.
In series [2] the test system is Severe acute respiratory syndrome coronavirus 2. Kind of series: Inhibition of recombinant SARS-CoV-2 PLpro extracted from Escherichia coli BL21 (DE3) cells in absence of CHAPS detergent by microplate reader analysis. The method, boiled down:
(§1)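 SARS-CoV-2 PLpro enzymatic inhibition run with and without 1 mM CHAPS detergent; GRL0617 served as positive control.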

Series [3] has the same test system. In words: Binding affinity to recombinant SARS-CoV-2 PLpro extracted from Escherichia coli BL21 (DE3) cells assessed as change in melting temperature at 1000 uM by DSF analysis.
Series [4] can be described thus: Selectivity ratio of CC50 for cytotoxicity against human HepG2 cells to CC50 for African green monkey Vero cells. Conditions: HepG2 cells and Vero cells; call rule not given here. In kind it is toxicity, cell-based.
For series [5], the system named is Severe acute respiratory syndrome coronavirus 2. Kind of series: Inhibition of recombinant SARS-CoV-2 PLpro extracted from Escherichia coli BL21 (DE3) cells in presence of CHAPS detergent by microplate reader analysis. The method, boiled down: as §1
Series [6] shares this test system. In words: Inhibition of recombinant SARS-CoV-2 PLpro extracted from Escherichia coli BL21 (DE3) cells in presence of 0.01% triton by microplate reader analysis.
Series [7] shares this test system. In words: Inhibition of recombinant SARS-CoV-2 PLpro extracted from Escherichia coli BL21 (DE3) cells in absence of 0.01% triton by microplate reader analysis.
Series [8] can be described thus: Microsomal stability in mouse liver microsomes assessed as parent compound remaining measured after 30 mins by LC-MS/MS analysis. In kind it is ADME, Microsome. The settings on record: read-out: Stability.
Series [9] in a line: Microsomal stability in rat liver microsomes assessed as parent compound remaining measured after 30 mins by LC-MS/MS analysis. The settings on record: read-out: Stability. In kind it is ADME, Microsome.

As for `COc1ccc(-c2ccc3nccc(N[C@@H]4CCNC4)c3n2)cn1`, the remaining at 0.5 h in series [1] was found to be 54.6%. For the same compound, the inhibition result in [2] and in [5] was “Active; Compound Is Not An Aggregator” throughout. For the same compound, the ΔTm in series [3] was more than 1 °C. The selectivity ratio in [4] is 2.

For the compound `Cn1ccc(-c2ccc3nccc(N[C@@H]4CCNC4)c3n2)cc1=O`, the inhibition entry in series [6] and in series [7] was “Active; Compound Is Not An Aggregator” throughout. The remaining at 0.5 h in [1] is 98%; in [8] it was more than 99%; in [9], 94.3%. In addition, the ΔTm in series [3] was more than 1 °C. Besides, the selectivity ratio in [4] stood at 2.

With `CNC(=O)c1ccc(-c2ccc3nccc(NC4CCNCC4)c3n2)cn1`, the remaining at 0.5 h in series [1] worked out at 94.4%; in series [8], 93.4%; in series [9] it was 97.4%. Also, the ΔTm in [3] was more than 1 °C.

As to `CN1CCC(Nc2ccnc3ccc(-c4ccc(C(=O)NCCO)nc4)nc23)CC1`, the remaining at 0.5 h was determined as 95.5% in [1], 97.3% in [8] and 94.2% in [9]. Moreover, the ΔTm in series [3] is more than 1 °C.

As for `CS(=O)(=O)c1cccc(-c2ccc3nccc(N4CCNCC4)c3n2)c1`, in series [1], the remaining at 0.5 h is 55.1%. Further, the ΔTm in series [3] is more than 1 °C.
